Results published in article PMC2587450 (International journal of cancer. Journal international du …, 2008).

How the values were obtained:
[1] = cited from earlier work
α1β1 integrin = settings: reduced disulfide bonds, cysteines blocked with vinylpyridine; cited from earlier work
[2] = tested on: MV3 melanoma-induced angiogenesis; assay: MV3 tumor-induced angiogenesis in quail embryonic CAM; assay type: in vivo, Japanese quail (Coturnix coturnix japonica); settings: MV3 on quail CAM, 20 μg daily, day 12
In short: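 Japanese quail eggs ethanol-cleaned, kept at 37°C without CO₂ to embryonic day 3, then opened and contents moved to 6-well plates at 37°C. Day 6: MV3 cells (1 × 10⁷/50 μl PBS) applied onto CAM; after 24 h growth, 20 μg test compound per 50 μl PBS daily. Tumors excised and weighed; remaining membrane slide-mounted, fractal dimension (Df) measured in square area opposite the tumor.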

[3] = assay type: in vivo, mouse; settings: mice, Western blot, variety of time intervals
MV3 = assay: Apoptosis in MV3 melanoma cell line; assay type: cell-based; settings: MV3 human melanoma cell line (data not shown)
B16F10 mouse melanoma = assay: B16F10 melanoma growth in syngeneic C57BL/6 mice; assay type: in vivo; settings: for effect on tumor growth, i.p. route: B16F10 melanoma model
In short: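 Daily caliper volumes (width² × length × 0.52). Formalin-fixed paraffin 5-μm sections: anti-von Willebrand factor vessels counted in 10 high-power fields (400×) and averaged, blinded, 3 investigators; colorimetric TUNEL; S.D. from 5 animals.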

dHMVEC [4] = assay: Apoptosis assays in dHMVEC; assay type: cell-based, human; settings: 2 μM
In short: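 Primary adult dermal microvascular endothelial cells (passages 5–8, complete EBM-2). Annexin V: 2 μM test compound 16 h in complete EBM-2, cells detached, annexin V-FITC stained, two-colour flow cytometry within 1 h. Caspase 3: ±2 μM 16 h in complete medium, vincristine 50 μg/ml as positive control, lysates read by colorimetric ELISA at 450 nm. Morphology: 90% confluent cells, 2 μM 24 h, 2% paraformaldehyde-fixed, phase contrast 200×.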

dHMVEC [5] = assay: dHMVEC proliferation assay; assay type: cell-based, human; settings: BrdUrd, induced by 2% FBS or 50 ng/ml hrVEGF or vpVEGF, 2 μM obtustatin for VEGF
[6] = assay type: in vivo, mouse; settings: mice
B16F10 = assay: Apoptosis in B16F10 melanoma cell line; assay type: cell-based; settings: B16F10 mouse melanoma cell line (data not shown)

| Compound | half life time [1] | change of activity against α1β1 integrin versus native obtustatin (α1β1 integrin) | tumor-induced angiogenesis, angiogenesis index as fractal dimension (Df) [2] | detection in blood plasma after i.p. injection [3] | apoptosis induction (MV3) | effect on tumor growth, i.p. route (B16F10 mouse melanoma; 2.5 mg/kg i.p. (data not shown)) | effect on tumor growth, i.p. route (B16F10 mouse melanoma; 5 mg/kg i.p. (data not shown)) | vessel number in paraffin sections of tumor (anti-von Willebrand factor) (B16F10 mouse melanoma; B16F10 melanoma, obtustatin treated animals vs control) | TUNEL staining of endothelial cells in tumor sections (B16F10 mouse melanoma; B16F10 melanoma, obtustatin-treated animals) | body weight during multiple injections (B16F10 mouse melanoma; melanoma experiments in mice, 5 and 2.5 mg/kg i.v., multiple injections) | caspase 8, fluorescent ELISA and Western blot (dHMVEC [4]; 2 hours) | caspase 3, colorimetric ELISA and Western blot (dHMVEC [4]; 16 hours (ELISA)) | annexin V binding (early apoptosis), flow cytometry (dHMVEC [4]; 16 hours, complete EBM-2 media) | cell morphology (dHMVEC [4]; 24 hours, complete medium with 5% FBS) | endothelial cell proliferation (dHMVEC [5]) | behavioral signs and body weight ([6]; single i.v. doses up to 20 mg/kg, 10 days observation) | H&E sections of liver ([6]; single i.v., 10 mg/kg and 20 mg/kg groups, after 10 days) | H&E sections of spleen ([6]; single i.v., 20 mg/kg group, after 10 days) | H&E sections of brain, lung, kidney, liver and spleen ([6]; single i.v., all concentrations up to 7 mg/kg, after 10 days) | apoptosis induction (B16F10) |
| --- | --- | --- | --- | --- | --- | --- | --- | --- | --- | --- | --- | --- | --- | --- | --- | --- | --- | --- | --- | --- |
| O=c1[nH]cc(F)c(=O)[nH]1 [5-fluorouracil (5-FU), 5-fluorouracil] | about 100 minutes | – | – | – | – | – | – | – | – | – | – | – | – | – | – | – | – | – | – | – |
| Ethylpyridylated(EP)-obtustatin [EP-obtustatin] | – | over four orders of magnitude decreasing activity | no activity | – | – | – | – | – | – | – | – | – | – | – | – | – | – | – | – | – |
| obtustatin | – | – | significantly diminished | not detectable | no apoptotic properties | no effect on tumor growth | only slightly, close to no significant ratio tumor suppression | significant reduction of vessel number | positive staining of DNA strand breaks | did not show any changes in body weight | appears to be activated | release of caspase 3 | annexin V binds to the surface of dHMVEC | typical apoptotic morphology | potent inhibitor of endothelial cell proliferation | did not reveal any toxic side effects | small areas of inflammations and necrotic patches in liver | significant necrotic patches in all animals | no effects | no apoptotic properties |
